Experimental data as given in ChEMBL document CHEMBL1124743, “Development of a novel series of (2-quinolinylmethoxy)phenyl-containing compounds as high-affinity leukotriene receptor antagonists. 1. Initial structure-activity relationships” (J Med Chem, 1990).
Active and inactive are the calls of the source. The rule behind the calls is not given here.

What was measured:
[1] = target: Cysteinyl leukotriene receptor (Cavia porcellus); experiment: Inhibition of the spasmogenic activity of LTD4 in guinea pig parenchymal strips.
[2] = target: T1, Cysteinyl leukotriene receptor 1 (Cavia porcellus, UniProt Q2NNR5); experiment: Binding affinity against Cysteinyl leukotriene D4 receptor from guinea pig lung was determined using [3H]LTD4 (0.2 nM)
T1 sequence (Q2NNR5 whole entry): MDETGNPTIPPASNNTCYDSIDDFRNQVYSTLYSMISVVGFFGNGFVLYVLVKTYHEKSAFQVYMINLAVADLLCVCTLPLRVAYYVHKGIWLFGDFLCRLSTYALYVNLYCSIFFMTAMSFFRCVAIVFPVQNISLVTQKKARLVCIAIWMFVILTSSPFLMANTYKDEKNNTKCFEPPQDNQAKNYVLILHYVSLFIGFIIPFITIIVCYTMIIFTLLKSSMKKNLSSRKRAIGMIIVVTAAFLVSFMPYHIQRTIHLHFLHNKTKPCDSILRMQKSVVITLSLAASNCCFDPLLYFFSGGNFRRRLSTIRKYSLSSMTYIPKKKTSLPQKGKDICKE
Method in brief: (§1)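 Membranes from guinea pig lung were incubated with 0.2 nM [3H]LTD4. Ki was derived from an IC50 read graphically, using at least four compound concentrations run in duplicate. Single-concentration values are % inhibition of specific binding at the stated concentration. Results are mean ± SEM with N separate experiments.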

Cavia porcellus [3] = species: Cavia porcellus; experiment: Oral activity expressed as percent inhibition in leukotriene mediated anaphylaxis assay in guinea pig at 60 uM; format: functional; details: in the assay text read “60 mg/kg” for “60 uM”
Method in brief: (§2)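 Immunized guinea pigs were pretreated with pyrilamine, propranolol and indomethacin, given compound orally, then challenged with aerosolized ovalbumin. Mortality was the end point. ED50 was determined graphically from at least three doses with at least six animals per dose. Other values are % inhibition at the indicated mg/kg dose.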

Cavia porcellus [4] = experiment: Oral activity expressed as percent inhibition in LTD4-induced wheal assay in guinea pig at 18 mg/kg
Cavia porcellus [5] = species: Cavia porcellus; experiment: Ability to inhibit the spasmogenic activity of LTD4 in guinea pig parenchymal strips at 10 uM; format: functional
[6] = target: T2, Cysteinyl leukotriene receptor 1 (Cavia porcellus) (UniProt Q2NNR5); experiment: Binding affinity at 10 uM against Cysteinyl leukotriene D4 receptor from guinea pig lung by [3H]LTD4 (0.2 nM) displacement.
T2 sequence (whole entry): T1 sequence (Q2NNR5 whole entry)
Method in brief: as §1

[7] = tested on: Cysteinyl leukotriene receptor (Cavia porcellus); experiment: inhibition of the spasmogenic activity of LTD4 in guinea pig parenchymal strips at 10 uM.
Cavia porcellus [8] = species: Cavia porcellus; experiment: Half life was determined; details: guinea pig
Cavia porcellus [9] = experiment: Effective dose to antagonize antigen induced bronchoconstrictive response (intraduodenal administration); format: functional
Method in brief: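 Actively sensitized guinea pigs were pretreated with indomethacin, pyrilamine and propranolol, then given compound intraduodenally and challenged with iv ovalbumin. Inhibition of bronchoconstriction was measured. ED50 is reported with 95% CI.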

[10] = tested on: Arachidonate 5-lipoxygenase (Cavia porcellus); experiment: Percent inhibition against 5-lipoxygenase from guinea pig polymorphonuclear […]; details: concentration not given here
Cavia porcellus [11] = species: Cavia porcellus; experiment: Compound was evaluated for its effect on LTE4 induced contractions of guinea pig peripheral lung strips; format: functional
Cavia porcellus [12] = species: Cavia porcellus; experiment: Compound was evaluated for its effect on histamine induced contractions of guinea pig peripheral lung strips; No significant effect up to 50 uM; format: functional
Cavia porcellus [13] = species: Cavia porcellus; experiment: Compound was evaluated for its effect on methacholine induced contractions of guinea pig peripheral lung strips; No significant effect up to 50 uM; format: functional
Cavia porcellus [14] = experiment: Effective dose to antagonize bronchoconstrictive response of LTD4 at 0.8 ug/kg (i.v.); format: functional; details: Lung, iv
[15] = target: T1, Cysteinyl leukotriene receptor 1; experiment: Compound was evaluated for inhibition against binding of [3H]LTD4 to Cysteinyl leukotriene D4 receptor
Method in brief: as §1

Cavia porcellus [16] = species: Cavia porcellus; experiment: Compound was evaluated for its effect on PGF2-alpha induced contractions of guinea pig peripheral lung strips; No significant effect up to 50 uM; format: functional
Cavia porcellus [17] = species: Cavia porcellus; experiment: Oral activity expressed as effective dose in LTD4-induced wheal assay in guinea pig; format: functional
Method in brief: (§3)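 Guinea pigs received compound orally 60 min before intradermal LTD4 challenge, and wheal formation was scored. ED50 came from linear regression over at least three doses, with at least five animals per point. Other values are % inhibition at the indicated mg/kg dose.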

Cavia porcellus [18] = species: Cavia porcellus; experiment: Oral activity expressed as effective dose in leukotriene mediated anaphylaxis assay in guinea pig; format: functional
Method in brief: as §2

Cavia porcellus [19] = species: Cavia porcellus; experiment: Compound was evaluated for its effect on LTD4 induced contractions of guinea pig peripheral lung strips; format: functional
Cavia porcellus [20] = species: Cavia porcellus; experiment: Compound was evaluated for its effect on LTC4 induced contractions of guinea pig peripheral lung strips; format: functional
Method in brief: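 Guinea pig lung parenchymal strips were suspended in a tissue bath and contracted with 0.2 nM LTC4. IC50 was determined graphically from at least four concentrations. Results are mean ± SEM with N separate experiments, or % inhibition at the stated concentration.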

Cavia porcellus [21] = species: Cavia porcellus; experiment: Ability to inhibit the spasmogenic activity of LTC4 in guinea pig parenchymal strips at 1 uM
Cavia porcellus [22] = species: Cavia porcellus; experiment: Oral activity expressed as percent inhibition in LTD4-induced wheal assay in guinea pig at 9 uM; format: functional; details: in the assay text read “at 9 mg/kg” for “at 9 uM”
Method in brief: as §3

Cavia porcellus [23] = species: Cavia porcellus; experiment: Oral activity expressed as percent inhibition in LTD4-induced wheal assay in guinea pig at 10 uM; format: functional; details: in the assay text read “at 10 mg/kg” for “at 10 uM”
Method in brief: as §3

[24] = target: T2, Cysteinyl leukotriene receptor 1 (Cavia porcellus); experiment: Binding affinity against Cysteinyl leukotriene D4 receptor from guinea pig lung was determined using [3H]LTD4 (0.2 nM) at compound concentration of 1 uM
Method in brief: as §1

Cavia porcellus [25] = species: Cavia porcellus; experiment: Oral activity expressed as percent inhibition in leukotriene mediated anaphylaxis assay in guinea pig at 30 uM; format: functional; details: in the assay text read “30 mg/kg” for “30 uM”
Method in brief: as §2

| Structure (SMILES) | IC50 [1] [µM] | Ki [2] [µM] | inhibition [6] [%] | inhibition [7] [%] | further results |
| --- | --- | --- | --- | --- | --- |
| CCOC(=O)CCCOc1ccc(OCc2ccc3ccccc3n2)cc1 | 2 | 0.5 | – | – | – |
| c1cc(OCc2ccc3ccccc3n2)cc(OCc2nn[nH]n2)c1 | 0.14 | 0.085 | – | – | Inhibition (Cavia porcellus [3]): 67%; Inhibition (Cavia porcellus [4]): 18% |
| c1ccc2nc(CSc3ccc(OCCCc4nnn[nH]4)cc3)ccc2c1 | – | 0.54 | – | – | – |
| c1cc(OCCCc2nnn[nH]2)cc(OCc2cc3ccccc3cn2)c1 | – | – | 45 | – | inhibition at 10 µM (Cavia porcellus [5]): 68% |
| c1ccc2[nH]c(COc3ccc(OCCCc4nnn[nH]4)cc3)nc2c1 | – | – | 28 | 42 | – |
| c1cc(OCCCc2nnn[nH]2)cc(OCc2ccc3ccccc3n2)c1 | 0.079 | 0.042 | – | – | half-life (Cavia porcellus [8]): ~4 h; ED50 (Cavia porcellus [9]): 2.5 mg/kg; inhibition [10]: 9%; Kb (Cavia porcellus [11]): ~0.09 µM; Activity (Cavia porcellus [12]): inactive; Activity (Cavia porcellus [13]): inactive; ED50 (Cavia porcellus [14]): 1.1 mg/kg; Ki [15]: 0.042 µM; Activity (Cavia porcellus [16]): inactive; ED50 (Cavia porcellus [17]): 6.9 mg/kg; ED50 (Cavia porcellus [18]): 16 mg/kg; Kb (Cavia porcellus [19]): ~0.09 µM; Kb (Cavia porcellus [20]): ~0.09 µM |
| Cc1cc(OCCCc2nnn[nH]2)cc(OCc2ccc3ccccc3n2)c1 | – | 0.64 | – | – | inhibition at 1 µM (Cavia porcellus [21]): 20% |
| O=C(O)CCCOc1ccc(OCc2ccc3ccccc3n2)cc1 | 0.8 | 1.2 | – | – | – |
| O=C(CCCOc1ccc(OCc2ccc3ccccc3n2)cc1)NS(=O)(=O)c1ccccc1 | 0.019 | 0.031 | – | – | Inhibition (Cavia porcellus [22]): 24%; Inhibition (Cavia porcellus [3]): 64% |
| c1ccc(OCc2ccc3ccccc3n2)cc1 | – | 1 | – | – | – |
| O=C(Nc1ccc(OCCCc2nnn[nH]2)cc1)c1ccc2ccccc2n1 | – | – | 25 | 4 | – |
| CCOC(=O)c1ccc(COc2ccc(OCCCc3nnn[nH]3)cc2)nc1 | – | – | 35 | 41 | – |
| c1ccc2nc(COc3ccc(OCCCc4nnn[nH]4)cc3)ncc2c1 | – | 0.5 | – | 75 | – |
| c1ccc(COc2cccc(OCCCc3nnn[nH]3)c2)nc1 | – | – | 10 | 18 | – |
| CCc1ccc(OCc2ccc3ccccc3n2)cc1OCCCc1nnn[nH]1 | 0.25 | 0.24 | – | – | – |
| c1ccc(COc2ccc(OCCCc3nnn[nH]3)cc2OCc2ccc3ccccc3n2)cc1 | – | – | 57 | 44 | – |
| O=C(O)c1ccc(COc2ccc(OCCCc3nnn[nH]3)cc2)nc1 | – | – | 30 | 22 | – |
| c1ccc2nc(COc3ccc(Cc4nnn[nH]4)cc3)ccc2c1 | 1 | 0.275 | – | – | – |
| c1cc(OCCCCc2nnn[nH]2)cc(OCc2ccc3ccccc3n2)c1 | 0.12 | 0.075 | – | – | Inhibition (Cavia porcellus [18]): 64% |
| c1ccc2nc(COCc3ccc(OCCCc4nnn[nH]4)cc3)ccc2c1 | – | 1.2 | – | – | – |
| c1ccc2sc(COc3ccc(OCCCc4nnn[nH]4)cc3)nc2c1 | – | 0.24 | – | 59 | – |

| Structure (SMILES) | IC50 [1] [µM] | Ki [2] [µM] | inhibition [6] [%] | inhibition [7] [%] | further results |
| --- | --- | --- | --- | --- | --- |
| c1ccc2nc(COc3ccc(SCCCc4nnn[nH]4)cc3)ccc2c1 | 0.025 | 0.031 | – | – | Inhibition (Cavia porcellus [23]): 23% |
| c1ccc2c(c1)CCC(COc1ccc(OCCCc3nnn[nH]3)cc1)N2 (stereo not given) | – | – | – | 22 | – |
| CCCCCC(O)c1cccc(OCc2ccc3ccccc3n2)c1 (stereo not given) [REV-5901] | – | 1.5 | – | – | – |
| c1ccc(OCc2ccc3ccccc3n2)c(OCCCc2nnn[nH]2)c1 | – | 3.3 | – | – | – |
| c1cc(OCCCc2nnn[nH]2)cc(OCc2cnc3ccccc3c2)c1 | – | – | 15 | -10 | – |
| c1ccc2nc(COc3ccc(CCCCc4nnn[nH]4)cc3)ccc2c1 | – | – | – | – | Inhibition (Cavia porcellus [23]): 35% |
| Cc1cc(OCc2ccc3ccccc3n2)ccc1OCCCc1nnn[nH]1 | – | 0.17 | – | – | – |
| c1ccc(Oc2cccc(COc3cccc(OCCCc4nnn[nH]4)c3)n2)cc1 | – | – | 48 | 9 | – |
| c1ccc2sc(COc3ccc(OCCCc4nnn[nH]4)cc3)cc2c1 | – | – | 9 | 36 | – |
| c1ccc2nc(COc3ccc(OCCCc4nnn[nH]4)cc3)ccc2c1 | 0.25 | 0.069 | – | – | half-life (Cavia porcellus [8]): ~4 h; ED50 (Cavia porcellus [17]): 7 mg/kg; ED50 (Cavia porcellus [18]): 50 mg/kg |
| c1ccc(-c2ccc(COc3cccc(OCCCc4nnn[nH]4)c3)nc2)cc1 | – | – | 58 | 22 | – |
| c1ccc2c(COc3ccc(OCCCc4nnn[nH]4)cc3)nccc2c1 | – | – | – | – | inhibition [24]: 7% |
| c1ccc(-c2cccc(COc3ccc(OCCCc4nnn[nH]4)cc3)n2)cc1 | – | – | 48 | 50 | – |
| O=C(NCc1ccc2ccccc2n1)c1ccc(OCCCc2nnn[nH]2)cc1 | – | – | 18 | -3 | – |
| O=C(O)CCCOc1cccc(OCc2ccc3ccccc3n2)c1 | – | – | – | – | ED50 (Cavia porcellus [17]): 7.2 mg/kg; ED50 (Cavia porcellus [18]): 20 mg/kg |
| O=C(Nc1ccc2ccccc2n1)c1ccc(OCCCc2nnn[nH]2)cc1 | – | – | 33 | 43 | – |
| CCOC(=O)CCCOc1cccc(OCc2ccc3ccccc3n2)c1 | 0.6 | 0.16 | – | – | Inhibition (Cavia porcellus [25]): 83%; ED50 (Cavia porcellus [17]): 15 mg/kg |
| c1ccc2nc(COc3ccc(CCc4nnn[nH]4)cc3)ccc2c1 | 0.28 | 0.16 | – | – | – |
| c1ccc(COc2cccc(OCCCc3nnn[nH]3)c2)cc1 | – | – | 12 | 9 | – |
| c1cc(OCCCc2nnn[nH]2)cc(OCc2ccc3ccccc3c2)c1 | – | – | 0 | 12 | – |
| c1cc(OCc2ccc3ccccc3n2)cc(-c2nn[nH]n2)c1 | 0.2 | 0.115 | – | – | ED50 (Cavia porcellus [18]): 145 mg/kg |
